Experimental data: publication PMC10447992 (Heliyon, 2023)

Legend:
[1] = Antioxidant activity screening by ABTS method; details: ABTS radical scavenging, 6 min incubation, absorbance at 734 nm
Outline: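 ABTS radical made from 7 mM ABTS plus 140 mM […], left in the dark at room temperature for 16 h, then diluted 1:44 (v/v) in water. Equal volumes of radical solution and sample mixed in microplate and held 6 min at room temperature. Absorbance read at 734 nm against 100% methanol. Percent inhibition calculated by formula; L-ascorbic acid as reference.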

[2] = MTT cytotoxicity assay, WISH cell line; type: cell-based; details: human, WISH cells (human amnion)
Outline: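 WISH cells (ATCC via VACSERA) grown in RPMI-1640 with 10% fetal bovine serum at 37 °C, 5% CO2. Seeded at 1.0 × 10^4 cells/well for 48 h, then treated 24 h with a range of concentrations. MTT (5 mg/mL stock) added for 4 h, formazan dissolved in DMSO, A570 read. Viability given as % of untreated cells. IC50 in μg/mL is the concentration giving 50% inhibition versus untreated cells. Doxorubicin reference.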

| Compound | ABTS Inhibition % [1] | IC50 at 24 h [2] |
| --- | --- | --- |
| O=C1O[C@H]([C@@H](O)CO)C(O)=C1O [L-Ascorbic acid] | 88.8% |  |
| COc1cccc2c1C(=O)c1c(O)c3c(c(O)c1C2=O)C[C@@](O)(C(=O)CO)C[C@@H]3O[C@H]1C[C@H](N)[C@H](O)[C@H](C)O1 [DOX, doxorubicin] |  | 3.18 ± 0.2 µM |
